Consider 30 compounds from ChEMBL document CHEMBL1130999, “GPIIb/IIIa integrin antagonists with the new conformational restriction unit, trisubstituted beta-amino acid derivatives, and a substituted benzamidine structure” (J Med Chem, 1998).

Structures are written as SMILES.

The nature of data set [1]: Elimination T1/2 in Guinea pig (IV dose). As to conditions: in vivo, read-out: T1/2 beta.
For the next data set, the species on record is Homo sapiens. The data set is described as follows: Inhibition of collagen-induced platelet aggregation in human platelet-rich plasma. The format is functional. The procedure, abridged:
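Human citrated PRP (160g, 15 min, room temperature) with platelet-poor plasma as reference. Samples at various concentrations were added at 37 °C 1 min before 5 µg/mL collagen. Aggregation was read as the increase in light transmission. Percent inhibition of aggregation rate versus control gave IC50 from dose-inhibition curves. Values are means ± SEM of three experiments; GRGDS peptide served as reference.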

Data set [2] has as its target Integrin alpha-IIb/beta-3 (Homo sapiens, UniProt P05106+P08514). The data set is described as follows: Binding affinity to human fibrinogen receptor. The format is protein-complex assay. The procedure, abridged:
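Competitive solid-phase ELISA. Plates were coated with 5 µg/mL human GPIIb/IIIa overnight at 4 °C and blocked 3 h at room temperature with 35 mg/mL BSA in 50 mM Tris, 100 mM NaCl, 2 mM CaCl₂, 0.02% NaN₃, pH 7.4. Human fibrinogen solution (30 µg/mL as added) plus inhibitor was incubated 3 h at room temperature. Bound fibrinogen was detected with alkaline phosphatase-conjugated anti-human fibrinogen antibody.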

The next data set in a line: Tmax in rat (PO dose). As to conditions: in vivo.
A short description of data set [3]: Cmax in rat (PO dose). As to conditions: in vivo. The format is ADME, organism-based. Also noted: route oral. The procedure, abridged: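 Male Sprague-Dawley rats (190-210 g) were fasted overnight with water available. Dosing was 10 mg/kg po as a suspension in 2% arabic gum. Jugular vein blood was drawn at 30, 60 and 120 min, and active-form plasma levels were measured by HPLC. Cmax is the highest of these three time points.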

Data set [4] can be described thus: Elimination T1/2 in Guinea pig (IV dose). As to conditions: in vivo.

Integrin alpha-IIb/beta-3, sequence (P05106 27-788 limits assumed): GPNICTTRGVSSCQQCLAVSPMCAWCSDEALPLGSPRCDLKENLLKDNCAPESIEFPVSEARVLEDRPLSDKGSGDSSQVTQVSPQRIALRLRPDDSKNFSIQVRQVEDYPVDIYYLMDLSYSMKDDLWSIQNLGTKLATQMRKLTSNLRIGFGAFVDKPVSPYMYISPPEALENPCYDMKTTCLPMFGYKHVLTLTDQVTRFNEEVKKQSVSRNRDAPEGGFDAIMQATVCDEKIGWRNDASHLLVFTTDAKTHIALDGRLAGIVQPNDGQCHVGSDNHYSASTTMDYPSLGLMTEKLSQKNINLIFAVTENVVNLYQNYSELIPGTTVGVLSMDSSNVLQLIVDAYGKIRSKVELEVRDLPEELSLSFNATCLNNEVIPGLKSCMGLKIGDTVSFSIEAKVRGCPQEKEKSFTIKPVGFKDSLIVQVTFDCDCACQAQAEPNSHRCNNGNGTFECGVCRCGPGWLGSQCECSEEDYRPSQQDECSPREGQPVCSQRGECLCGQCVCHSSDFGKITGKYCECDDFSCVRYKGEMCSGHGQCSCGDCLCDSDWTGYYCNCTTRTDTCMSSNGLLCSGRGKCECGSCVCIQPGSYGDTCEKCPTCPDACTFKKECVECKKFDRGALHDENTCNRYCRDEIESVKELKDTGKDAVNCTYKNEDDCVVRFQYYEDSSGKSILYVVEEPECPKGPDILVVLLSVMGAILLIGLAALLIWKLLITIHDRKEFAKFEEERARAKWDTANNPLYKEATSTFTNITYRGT
Integrin alpha-IIb/beta-3, sequence (P08514 32-887 limits assumed): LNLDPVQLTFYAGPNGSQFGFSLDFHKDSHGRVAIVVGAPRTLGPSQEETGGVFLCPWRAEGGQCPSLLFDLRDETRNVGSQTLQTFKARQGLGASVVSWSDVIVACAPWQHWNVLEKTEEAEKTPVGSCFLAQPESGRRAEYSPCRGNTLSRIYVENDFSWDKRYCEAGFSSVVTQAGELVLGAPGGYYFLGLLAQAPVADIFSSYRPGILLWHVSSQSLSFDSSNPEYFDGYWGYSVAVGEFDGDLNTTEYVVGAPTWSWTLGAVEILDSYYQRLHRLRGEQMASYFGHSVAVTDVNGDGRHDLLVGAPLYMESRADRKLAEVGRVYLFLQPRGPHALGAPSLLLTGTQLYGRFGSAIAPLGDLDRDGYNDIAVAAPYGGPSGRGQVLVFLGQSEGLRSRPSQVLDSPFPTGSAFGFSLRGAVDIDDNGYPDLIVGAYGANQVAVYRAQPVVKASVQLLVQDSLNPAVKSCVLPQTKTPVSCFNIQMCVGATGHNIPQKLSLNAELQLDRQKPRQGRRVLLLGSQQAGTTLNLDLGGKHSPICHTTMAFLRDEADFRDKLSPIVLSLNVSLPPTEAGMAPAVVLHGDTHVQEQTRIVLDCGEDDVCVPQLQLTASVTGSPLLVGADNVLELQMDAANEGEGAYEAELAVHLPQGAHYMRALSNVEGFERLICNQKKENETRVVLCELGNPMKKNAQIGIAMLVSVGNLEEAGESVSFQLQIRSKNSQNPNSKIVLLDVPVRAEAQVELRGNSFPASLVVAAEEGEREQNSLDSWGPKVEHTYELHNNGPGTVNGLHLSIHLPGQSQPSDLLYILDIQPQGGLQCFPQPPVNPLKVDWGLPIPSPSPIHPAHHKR
Integrin alpha-IIb/beta-3, sequence (P08514 891-1039 limits assumed): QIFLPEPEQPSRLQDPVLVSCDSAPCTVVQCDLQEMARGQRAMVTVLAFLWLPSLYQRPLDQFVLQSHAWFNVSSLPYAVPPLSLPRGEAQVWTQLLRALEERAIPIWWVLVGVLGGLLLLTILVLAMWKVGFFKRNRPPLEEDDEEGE

The term IC50 denotes the concentration needed to halve the response being measured. Low values mean greater potency, high ones weaker potency. Consider `CCCCCC(NC(=O)c1ccc(C(=N)N)cc1)C(C)(C)C(=O)N1CCC(CC(=O)O)CC1` (stereo not given), for which the half-life in data set [1] came to 0.517 h. Further, the IC50 is 160 nM in the data set filed under Homo sapiens and 22.3 nM in data set [2].
Taken in the same sequence, the figures for `CC(C)(C(=O)N1CCC(CC(=O)O)CC1)C(NC(=O)c1ccc(C(=N)N)cc1)c1cccc(Cl)c1` (stereo not given) were 2.5 h, 250 nM and 31.3 nM.
One may read the Tmax as the time at which the peak concentration occurs. A word on the Cmax: it is the peak of the concentration-time curve. Turning to `CCOC(=O)CC1CCN(C(=O)C(C)(C)C(CC)NC(=O)c2ccc(C(=N)N)cc2F)CC1` (stereo not given), the Tmax in “Tmax in rat (PO dose)” is 0.5 h. In data set [1], the half-life was determined as 1.48 h. The IC50 in the data set filed under Homo sapiens was 62 nM; in data set [2] it was 2.7 nM. Also, the Cmax in data set [3] was found to be 90 ng/mL.
As to `CC(C)(C(=O)N1CCC(CC(=O)O)CC1)C(NC(=O)c1ccc(C(=N)N)cc1)c1ccccc1` (stereo not given), the IC50 in the data set filed under Homo sapiens worked out at 230 nM; in data set [2] it was 25.3 nM. Further, the half-life in data set [4] worked out at 0.533 h.
Regarding `CCOC(=O)CC1CCN(C(=O)C(C)(C)C(CC)NC(=O)c2ccc(C(=N)N3CCSC3)cc2F)CC1` (stereo not given), the Tmax in “Tmax in rat (PO dose)” was 0.5 h. Also, the half-life in data set [1] came out at 1.83 h. In addition, the IC50 in the data set filed under Homo sapiens worked out at 45 nM; in data set [2] it was 2.3 nM. Besides, the Cmax in data set [3] amounted to 1210 ng/mL.
Take `CCCCC(NC(=O)c1ccc(C(=N)N)cc1)C(C)(C)C(=O)N1CCC(CC(=O)O)CC1` (stereo not given): the half-life in data set [1] was found to be 1.03 h. Moreover, the IC50 in the data set filed under Homo sapiens came out at 82 nM; in data set [2] it was 3.8 nM.
`CC(C)(/C=C/C(=O)c1ccc(C(=N)N)cc1)C(=O)N1CCC(CC(=O)O)CC1`: the IC50 amounted to 310 nM in the data set filed under Homo sapiens and 36 nM in data set [2].
`CC(C)(CNC(=O)c1ccc(C(=N)N)cc1)C(=O)N1CCC(CC(=O)O)CC1` displayed an IC50 in data set [2] of 125 nM.
Regarding `CC(C)(C(=O)N1CCC(CC(=O)O)CC1)C(NC(=O)c1ccc(C(=N)N)cc1)c1ccc(Cl)cc1` (stereo not given), the half-life in data set [1] came to 1.2 h. Moreover, the values for the IC50 (in the data set listed under Homo sapiens; in data set [2]) were 660 nM and 34.7 nM, respectively.
Regarding `CCCCC(NC(=O)c1ccc(C(=N)N)cc1F)C(C)(C)C(=O)N1CCC(CC(=O)O)CC1` (stereo not given), the half-life in data set [1] was found to be 1.3 h. In addition, the IC50 in the data set listed under Homo sapiens amounted to 81 nM; in data set [2], 5.7 nM.
Taken in the same sequence, the figures for `CC(C)CC(NC(=O)c1ccc(C(=N)N)cc1)C(C)(C)C(=O)N1CCC(CC(=O)O)CC1` (stereo not given) were 0.917 h, 81 nM and 2.7 nM.
As for `CCOC(=O)CC1CCN(C(=O)C(C)(C)C(CC)NC(=O)c2ccc(C(=N)N3CCN(c4ccc(F)cc4)CC3)cc2F)CC1` (stereo not given), in “Tmax in rat (PO dose)”, the time to peak (Tmax) is 1 h. Besides, in data set [1], the half-life stood at 0.417 h. Further, the IC50 in the data set filed under Homo sapiens worked out at 79 nM; in data set [2], 5.6 nM. This compound showed a Cmax in data set [3] of 232 ng/mL.
`CCCC(NC(=O)c1ccc(C(=N)N)cc1)C(C)(C)C(=O)N1CCC(CC(=O)O)CC1` (stereo not given): in data set [1], the half-life is 0.9 h. Besides, the IC50 in the data set filed under Homo sapiens amounted to 82 nM; in data set [2] it was 5.1 nM.
In the same order, the values of `CC(C)(C(=O)N1CCC(CC(=O)O)CC1)C(NC(=O)c1ccc(C(=N)N)cc1)c1ccc2ccccc2c1` (stereo not given) are 0.85 h, 380 nM and 21 nM.
Taken in the same sequence, the figures for `CC(C)(C(=O)N1CCC(CC(=O)O)CC1)C(CCc1ccccc1)NC(=O)c1ccc(C(=N)N)cc1` (stereo not given) were 0.767 h, 160 nM and 47.3 nM.
`CC(NC(=O)c1ccc(C(=N)N)cc1)C(C)(C)C(=O)N1CCC(CC(=O)O)CC1` (stereo not given): the half-life in data set [1] is 0.883 h. In addition, the IC50 in the data set filed under Homo sapiens was 82 nM; in data set [2], 5.3 nM.
Taken in the same sequence, the figures for `CC(C)C(NC(=O)c1ccc(C(=N)N)cc1)C(C)(C)C(=O)N1CCC(CC(=O)O)CC1` (stereo not given) were 0.8 h, 150 nM and 8.6 nM.
For `CCOC(=O)CC1CCN(C(=O)C(C)(C)C(CC)NC(=O)c2ccc(C(=N)N3CCC(O)CC3)cc2F)CC1` (stereo not given), the Tmax in “Tmax in rat (PO dose)” is 1 h. The half-life in data set [1] came out at 3.5 h. Further, the IC50 in the data set listed under Homo sapiens was 48 nM; in data set [2], 5.8 nM. For the same compound, the Cmax in data set [3] worked out at 290 ng/mL.
Turning to `C/C=C/C(NC(=O)c1ccc(C(=N)N)cc1)C(C)(C)C(=O)N1CCC(CC(=O)O)CC1` (stereo not given), the half-life in data set [1] was 0.933 h. Also, the IC50 in the data set listed under Homo sapiens was 170 nM; in data set [2] it was 13 nM.
Taken in the same sequence, the figures for `CN(C(=O)c1ccc(C(=N)N)cc1)C(c1ccccc1)C(C)(C)C(=O)N1CCC(CC(=O)O)CC1` (stereo not given) were 1.42 h, 300 nM and 21.3 nM.
In the same order, the values of `CC(C)(C(=O)N1CCC(CC(=O)O)CC1)C(NC(=O)c1ccc(C(=N)N)cc1)c1cccc(O)c1` (stereo not given) are 1.08 h, 76 nM and 2.6 nM.
In the same order, the values of `CC(C)(C(=O)N1CCC(CC(=O)O)CC1)C(NC(=O)c1ccc(C(=N)N)cc1)c1ccc(O)cc1` (stereo not given) are 1.05 h, 220 nM and 23.7 nM.
On to `CCC(NC(=O)c1ccc(C(=N)N)cc1)C(C)(C)C(=O)N1CCC(CC(=O)O)CC1` (stereo not given), for which the half-life in data set [1] was found to be 1.3 h. The IC50 in the data set listed under Homo sapiens worked out at 85 nM.
For the compound `CCOC(=O)CC1CCN(C(=O)C(C)(C)C(CC)NC(=O)c2ccc(C(=N)N3CCOCC3)cc2F)CC1` (stereo not given), the Tmax in “Tmax in rat (PO dose)” was 0.5 h. The half-life in data set [1] came to 4.62 h. Further, the IC50 in the data set filed under Homo sapiens was 160 nM; in data set [2], 4 nM. The compound further gave a Cmax in data set [3] of 922 ng/mL.
Turning to `C#CCN(C(=O)c1ccc(C(=N)N)cc1)C(CCCC)C(C)(C)C(=O)N1CCC(CC(=O)O)CC1` (stereo not given), the half-life in data set [1] was 1.5 h. Further, the IC50 in the data set listed under Homo sapiens amounted to 1400 nM; in data set [2] it was 363 nM.
Take `CC(NC(=O)c1ccc(C(=N)N)cc1F)C(C)(C)C(=O)N1CCC(CC(=O)O)CC1` (stereo not given): the half-life in data set [1] was found to be 1.4 h. Moreover, the IC50 amounted to 76 nM in the data set filed under Homo sapiens and 4.3 nM in data set [2].
In the case of `CCOC(=O)CC1CCN(C(=O)C(C)(C)C(CC)NC(=O)c2ccc(C(=N)N3CCCC3)cc2F)CC1` (stereo not given), in the data set “Tmax in rat (PO dose)”, the time of peak concentration (Tmax) was 1 h. In addition, the half-life in data set [1] was 2.07 h. The IC50 in the data set filed under Homo sapiens was found to be 89 nM; in data set [2], 7 nM. Further, the Cmax in data set [3] turned out to be 194 ng/mL.
With `CC(C)(C(=O)N1CCC(CC(=O)O)CC1)C(NC(=O)c1ccc(C(=N)N)cc1Cl)c1ccccc1` (stereo not given), the half-life in data set [1] came out at 1.25 h. The IC50 was found to be 370 nM in the data set filed under Homo sapiens and 27.3 nM in data set [2].
As for `CCOC(=O)CC1CCN(C(=O)C(C)(C)C(CC)NC(=O)c2ccc(C(=N)N3CCN(C)CC3)cc2F)CC1` (stereo not given), the Tmax in “Tmax in rat (PO dose)” is 2 h. Moreover, the half-life in data set [1] stood at 1.77 h. In addition, the IC50 in the data set filed under Homo sapiens turned out to be 72 nM; in data set [2], 5.4 nM. Further, the concentration in data set [3] peaked (Cmax) at 392 ng/mL.
Consider `CCC(NC(=O)c1ccc(C(=N)N)cc1F)C(C)(C)C(=O)N1CCC(CC(=O)O)CC1` (stereo not given), for which, in data set [1], the half-life was 1.48 h. Besides, the IC50 amounted to 62 nM in the data set filed under Homo sapiens and 2.7 nM in data set [2].
